Results on 39 compounds are retold here after ChEMBL document CHEMBL1152276, “Substituted 2-imino-5-arylidenethiazolidin-4-one inhibitors of bacterial type III secretion” (J Med Chem, 2008).

The source made the active and inactive calls. The rule behind the calls is not given here.

The nature of assay [1]: Inhibition of Salmonella enterica serovar Typhimurium type 3 secretion system-mediated SipA protein secretion by Western blotting. Also on record: species or system Salmonella enterica subsp. enterica serovar Typhimurium. In outline: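 Bacteria were grown 18 h in LB broth and pelleted, and culture supernates were 0.2 μm-filtered. Proteins were precipitated with 10% TCA on ice for 30 min, centrifuged, acetone-washed and resolved by SDS-PAGE. Western blots were probed with polyclonal anti-SipA. IC50 was calculated from percent inhibition of secreted SipA using at least 3 inhibitor concentrations.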
In general terms: In western blotting, separated proteins are transferred to a membrane and probed.

Another assay has as its system Salmonella typhimurium. The experiment in a line: Growth inhibition of Salmonella enterica serovar Typhimurium ATCC 14028 up to 1 mM. It is filed as functional, organism-based. As to conditions: Salmonella enterica subsp. enterica serovar Typhimurium. In outline:
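Aliquots (30 μL) of a 2 mL overnight culture were dosed with 0.1, 1.0, 2.0, 3.0, 6.0 or 15.0 μL of compound in DMSO. DMSO alone in LB served as the control.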

Assay [2] has as its system Salmonella enterica subsp. enterica serovar Typhimurium. The experiment in a line: Inhibition of Salmonella enterica serovar Typhimurium type 3 secretion system-mediated SipA protein secretion at 1 uM by Western blotting.

`COc1cc(/C=C2\S/C(=N\c3ccccc3)N(CCCC(=O)O)C2=O)cc(OC)c1O`: in assay [1], the IC50 came to 66 µM.

With `COc1cc(/C=C2\S/C(=N\c3ccc(CN)cc3)N(c3ccccc3)C2=O)cc(OC)c1O`, the half-inhibitory concentration (IC50) in assay [1] was determined as 101 µM.

In assay [1], `O=C1/C(=C/c2ccncc2)S/C(=N\c2ccccc2)N1c1ccccc1` displayed an IC50 of 376 µM.

As to `COc1cc(/C=C2\S/C(=N\c3ccccc3)N([C@@H](C)C(=O)N[C@@H](CCCN)C(N)=O)C2=O)cc(OC)c1O`, in assay [1], the IC50 is 16 µM.

Turning to `O=C1/C(=C/c2ccc(Cl)cc2)S/C(=N\c2ccccc2)N1c1ccccc1`, in assay [1], the IC50 was determined as 322 µM.

With `CSc1ccc(/C=C2\S/C(=N\c3ccccc3)N(c3ccccc3)C2=O)cc1`, the IC50 in assay [1] was 26 µM. This IC50 lies about 12-fold lower than the previous one.

Regarding `COc1cc(/C=C2\S/C(=N\c3ccccc3)N(c3ccccc3)C2=O)cc(OC)c1O`, the outcome in the assay with Salmonella typhimurium was inactive. Besides, the IC50 in assay [1] was determined as 83 µM.

The compound `COc1cc(/C=C2\S/C(=N\c3ccccc3)N([C@@H](CCCNC(=N)N)C(=O)N[C@@H](Cc3ccc(-c4ccccc4)cc3)C(N)=O)C2=O)cc(OC)c1O` came in with an IC50 in assay [1] of 50 µM.

Compound `COc1cc(/C=C2\S/C(=N\c3ccccc3)N([C@@H](C)C(=O)N[C@@H](C)C(N)=O)C2=O)cc(OC)c1O` yielded an IC50 in assay [1] of 62 µM. The IC50 values of the last two compounds are within 1.5-fold of each other.

`COc1ccc(N2C(=O)/C(=C/c3cc(OC)c(O)c(OC)c3)S/C2=N\c2ccccc2)cc1` displayed an IC50 in assay [1] of 51 µM.

For the compound `COc1cc(/C=C2\S/C(=N\c3ccccc3)N([C@@H](CCCN)C(=O)N[C@@H](Cc3ccc(-c4ccccc4)cc3)C(N)=O)C2=O)cc(OC)c1O`, in the assay with Salmonella typhimurium, the outcome was inactive. The same compound came in with an IC50 in assay [1] of 13 µM.

Turning to `COc1ccc(N2C(=O)/C(=C/C3CCCCC3)S/C2=N\c2ccccc2)cc1`, in assay [1], half-maximal inhibition (IC50) required 278 µM.

`COc1cc(/C=C2\S/C(=N\c3ccccc3)N([C@@H](C)C(=O)N[C@@H](CCCNC(=N)N)C(N)=O)C2=O)cc(OC)c1O` showed an IC50 in assay [1] of 77 µM.

Compound `COc1cc(/C=C2\S/C(=N\c3ccccc3)N(CCCCCCN)C2=O)cc(OC)c1O` had an IC50 in assay [1] of 54 µM.

`CC(C)(C)/C=C1\S/C(=N\c2ccccc2)N(c2ccccc2)C1=O` showed an IC50 in assay [1] of 244 µM.

Consider `COc1cc(/C=C2\S/C(=N\c3ccccc3)N(c3ccc(CN)cc3)C2=O)cc(OC)c1O`, for which the result in the assay with Salmonella typhimurium was inactive. Inhibition in assay [1] was half-maximal at 52 µM (IC50).

In turn, `COc1ccc(N2C(=O)/C(=C/C(C)(C)C)S/C2=N\c2ccccc2)cc1` gave an IC50 in assay [1] of 160 µM.

As to `COc1cc(/C=C2\S/C(=N\c3ccccc3)N(C(CCCN)C(=O)N[C@H](CC3CNc4ccccc43)C(N)=O)C2=O)cc(OC)c1O` (mixture of isomers), the IC50 in assay [1] was 52 µM.

`COc1cc(/C=C2\S/C(=N\c3ccccc3)N(CC(=O)O)C2=O)cc(OC)c1O`: 36 µM corresponded to half-maximal inhibition in assay [1] (IC50). Also, the outcome in assay [2] was Active.

The compound `COc1ccc(/N=C2\S/C(=C\c3ccncc3)C(=O)N2c2ccccc2)cc1` yielded a concentration for half-maximal inhibition (IC50) in assay [1] of 137 µM.

In assay [1], `COc1cc(/C=C2\S/C(=N\c3ccccc3)N(C(CCCN)C(=O)N[C@@H](CC3CNc4ccccc43)C(N)=O)C2=O)cc(OC)c1O` (mixture of isomers) registered an IC50 of 56 µM. Against the preceding compound, the IC50 is about 2.4-fold lower.

As for `COc1cc(/C=C2\S/C(=N\c3ccccc3)N([C@H](C)C(=O)N[C@@H](CCCNC(=N)N)C(N)=O)C2=O)cc(OC)c1O`, in assay [1], the IC50 came out at 38 µM.

With `COc1cc(/C=C2\S/C(=N\c3ccccc3)N(C(Cc3ccc(-c4ccccc4)cc3)C(=O)N[C@@H](CCCN)C(N)=O)C2=O)cc(OC)c1O` (single isomer, unassigned), the IC50 in assay [1] was found to be 55 µM.

In assay [1], `COc1cc(/C=C2\S/C(=N\c3ccccc3)N(C(CCCNC(=N)N)C(=O)N[C@@H](C)C(N)=O)C2=O)cc(OC)c1O` (stereo partly specified) yielded an IC50 of 41 µM.

`COc1cc(/C=C2\S/C(=N\c3ccccc3)N([C@@H](C)C(=O)N[C@@H](Cc3ccc(O)cc3)C(N)=O)C2=O)cc(OC)c1O` registered an IC50 in assay [1] of 112 µM.

`COc1cc(/C=C2\S/C(=N\c3ccccc3)N(C(C(=O)N[C@@H](Cc3ccc(O)cc3)C(N)=O)C(C)C)C2=O)cc(OC)c1O` (stereo partly specified) had an IC50 in assay [1] of 52 µM.

As to `COc1cc(/C=C2\S/C(=N\c3ccccc3)N([C@H](C)C(=O)N[C@@H](CCCN)C(N)=O)C2=O)cc(OC)c1O`, the IC50 in assay [1] worked out at 9 µM. Compared with the last compound, the IC50 is about 5.8-fold lower.

In assay [1], `COc1cc(/C=C2\S/C(=N\c3ccccc3)N(C(C)C(=O)N[C@@H](Cc3c[nH]c4ccccc34)C(N)=O)C2=O)cc(OC)c1O` (stereo in doubt; 44b) came in with an IC50 of 29 µM.

`COc1cc(/C=C2\S/C(=N\c3ccccc3)N([C@@H](Cc3ccc(-c4ccccc4)cc3)C(=O)N[C@@H](CCCNC(=N)N)C(N)=O)C2=O)cc(OC)c1O`: the outcome with Salmonella typhimurium was inactive. Also, the half-inhibitory concentration (IC50) in assay [1] turned out to be 3 µM.

In assay [1], `COc1cc(/C=C2\S/C(=N\c3ccccc3)N(C(C)C(=O)N[C@@H](Cc3c[nH]c4ccccc34)C(N)=O)C2=O)cc(OC)c1O` (stereo in doubt; 44a) had an IC50 of 30 µM.

In assay [1], `COc1cc(/C=C2\S/C(=N\c3ccccc3)N(C(CCCNC(=N)N)C(=O)N3Cc4ccccc4C[C@H]3C(N)=O)C2=O)cc(OC)c1O` (stereo partly specified) came in with an IC50 of 115 µM.

`COc1ccc(/C=C2\S/C(=N\c3ccccc3)N(c3ccccc3)C2=O)cc1OC` registered an IC50 in assay [1] of 278 µM.

As for `COc1cc(/C=C2\S/C(=N\c3ccccc3)N([C@@H](CCC(=O)O)C(=O)N[C@@H](Cc3ccc(-c4ccccc4)cc3)C(N)=O)C2=O)cc(OC)c1O`, inhibition in assay [1] was half-maximal at 50 µM (IC50).

`COc1cc(/C=C2\S/C(=N\c3ccccc3)N(C(CCCNC(=N)N)C(=O)N3CSC[C@H]3C(N)=O)C2=O)cc(OC)c1O` (stereo partly specified) yielded an IC50 in assay [1] of 65 µM.

In turn, `O=C1/C(=C/C2CCCCC2)S/C(=N\c2ccccc2)N1c1ccccc1` gave an IC50 in assay [1] of 225 µM.

Turning to `COc1cc(/C=C2\S/C(=N\c3ccccc3)N([C@@H](CCCN)C(=O)N[C@@H](C)C(N)=O)C2=O)cc(OC)c1O`, in assay [1], the half-maximal inhibitory concentration (IC50) was 32 µM. This IC50 lies about 7-fold lower than the previous one.

Turning to `COc1cc(/C=C2\S/C(=N\c3ccccc3)N(c3ccc(CNC(=O)OC(C)(C)C)cc3)C2=O)cc(OC)c1O`, the result in the assay on Salmonella typhimurium was inactive. Also, in assay [1], the midpoint of inhibition, the IC50, lay at 45 µM.

In assay [1], `COc1cc(/C=C2\S/C(=N\c3ccccc3)N([C@H](Cc3ccc(-c4ccccc4)cc3)C(=O)N[C@@H](CCCNC(=N)N)C(N)=O)C2=O)cc(OC)c1O` had an IC50 of 8 µM.

On to `COc1cc(/C=C2\S/C(=N\c3ccccc3)N(CCCC(=O)OC(C)(C)C)C2=O)cc(OC)c1O`, for which the IC50 in assay [1] stood at 4 µM. In assay [2], the outcome was Active.

Broadly, the IC50 is the concentration that inhibits the measured activity by half. Read a high IC50 as a need for much substance.
